ChEMBL document CHEMBL1147681, “Identification of a terphenyl derivative that blocks the cell cycle in the G0-G1 phase and induces differentiation in leukemia cells” (J Med Chem, 2006)
The source made the active and inactive calls. The calls are words filed in the database; no cut-off is given here.

Assays:
HL-60 [1] = assay: Antiproliferative activity against human HL60 cell line; type: functional, cell-based
Summary of the method: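 Cell growth inhibition measured by counting cells with an automatic cell counter in sensitive HL60, MDR HL60R and Bcr-Abl-expressing K562 cells. IC50 is the concentration inhibiting 50% of cell growth.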

HL-60 [2] = assay: Proapoptotic activity against human HL60 cell line; type: functional, cell-based
Summary of the method: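 Apoptosis assessed by morphological assay and annexin V test. AC50 is the concentration inducing apoptosis in 50% of cells.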

HL-60 [3] = assay: Cell cycle arrest in human HL60 cells by accumulation at S phase at 30 uM; type: functional, cell-based
Summary of the method: (§1)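 HL60 cells were stained with propidium iodide and analysed by flow cytometry for sub-G0-G1, G0-G1, S and G2-M peaks against untreated control. Exposures were 50 µM for 8 h or 24 h, 10 µM for 96 h, and 20 or 30 µM for 24 h.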

HL-60 [4] = assay: Cell cycle arrest in human HL60 cells by accumulation at G2/M phase at 20 uM; type: functional, cell-based; summary of the method: as §1
HL-60 [5] = assay: Cell cycle arrest in human HL60 cells by accumulation at G0/G1 phase at 50 uM after 8 hrs; type: functional, cell-based; summary of the method: as §1
HL-60 [6] = assay: Cell cycle arrest in human HL60 cells by accumulation at G0/G1 phase at 10 uM after 96 hrs; type: functional, cell-based; summary of the method: as §1
HL-60 [7] = assay: Induction of differentiation of human HL60 cells at 10 uM measured as expression of monocytic marker CD14 after 4 days; type: functional
Summary of the method: (§2)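 HL60 cells exposed to 10 µM compound; CD14 (monocytic), CD11b and CD11c (granulocytic) surface expression measured by flow cytometry, as percentage of positive cells versus untreated control. Read-out given as 72 h in text, 4 days in table.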

HL-60 [8] = assay: Induction of differentiation of human HL60 cells at 10 uM measured as expression of granulocytic marker CD11b after 4 days; type: functional; summary of the method: as §2
HL-60 [9] = assay: Induction of differentiation of human HL60 cells at 10 uM measured as expression of granulocytic marker CD11c after 4 days; type: functional; summary of the method: as §2
HL-60 [10] = assay: Cell cycle arrest in human HL60 cells by accumulation at G2/M phase at 10 uM; type: functional, cell-based
Summary of the method: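 HL60 cells exposed for 24 h at 10 µM, stained with propidium iodide, and analysed by flow cytometry for DNA content. Sub-G0-G1 (apoptotic), G0-G1, S and G2-M peaks compared with untreated HL60 cells.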

SMILES	IC50 (HL-60 [1]) [µM]	AC50 (HL-60 [2]) [µM]	also measured
COc1cc(/C=C/c2ccccc2O)cc(OC)c1	9	35	–
COc1cc(/C=C/c2cccc(OC)c2O)cc(OC)c1	3.5	15	Activity (HL-60 [3]): Active
COc1cc(OC)cc(-c2ccccc2-c2ccc(O)cc2)c1	5	10	–
COc1cc(OC)cc(-c2ccc3cc(OC)ccc3c2)c1	76	91	–
COc1ccc(-c2ccccc2-c2cc(OC)cc(OC)c2)cc1	7	15	–
COc1cc(/C=C/c2cc(C(C)(C)C)c(O)c(C(C)(C)C)c2)cc(OC)c1	84	> 100	–
Oc1ccc(-c2ccccc2-c2cc(O)cc(O)c2)cc1	3.5	9	Activity (HL-60 [4]): Active
COc1cc(/C=C/c2cc(OC)c(O)c(OC)c2)cc(OC)c1	20	79	–
Oc1ccc(-c2ccc(-c3cc(O)cc(O)c3)cc2)cc1	7	25	Activity (HL-60 [5]): Active; Activity (HL-60 [6]): Active; Activity (HL-60 [7]): 58%; Activity (HL-60 [8]): 62%; Activity (HL-60 [9]): 60%
COc1ccc(-c2cccc(-c3cc(OC)cc(OC)c3)c2)cc1	50	> 100	–
COc1ccc(-c2ccc(-c3cc(OC)cc(OC)c3)cc2)cc1	75	> 100	–
COc1cc(OC)cc(-c2ccc(-c3ccc(O)cc3)cc2)c1	2.5	30	–
Oc1ccc(/C=C/c2cc(O)cc(O)c2)cc1 [RESVERATROL]	–	–	Activity (HL-60 [7]): 23%; Activity (HL-60 [8]): 24%; Activity (HL-60 [9]): 22%
Oc1cc(O)cc(-c2ccc3cc(O)ccc3c2)c1	28	48	–
COc1cc(OC)cc(-c2ccc3cc(O)ccc3c2)c1	10	19	–
COc1cc(/C=C/c2ccc(O)cc2)cc(OC)c1 [PTEROSTILBENE]	–	75	–
COc1cc(/C=C/c2cc(Cl)ccc2O)cc(OC)c1	14	29	–
COc1ccc(/C=C/c2cc(OC)cc(OC)c2)cc1 [TRISMETHOXYRESVERATROL]	2.5	4	Activity (HL-60 [10]): Active
Oc1ccc(-c2cccc(-c3cc(O)cc(O)c3)c2)cc1	27	63	–
COc1cc(OC)cc(-c2cccc(-c3ccc(O)cc3)c2)c1	4.8	23	–
COc1cc(/C=C/c2cccc(O)c2)cc(OC)c1	23	58	–
CCOc1cc(/C=C/c2cc(OC)cc(OC)c2)ccc1O	11	18	–
